Measured values from ChEMBL document CHEMBL4765355, “Synthesis of adenine dinucleosides SAM analogs as specific inhibitors of SARS-CoV nsp14 RNA cap guanine-N7-methyltransferase” (Eur J Med Chem, 2020).
Active and inactive are the calls of the source. The rule behind the calls is not given here.

Experiments:
[1] = system: Dengue virus; experiment: Inhibition of 2'-O-methyltransferase in Dengue virus at 200 uM
[2] = system: West Nile virus; experiment: Inhibition of 2'-O-methyltransferase in West-Nile virus at 200 uM
[3] = system: Orthopoxvirus vaccinia; experiment: Inhibition of N7-MTase activity of Vaccinia virus mRNA capping enzyme D1/D12 complex using GpppAC4 and [3H]SAM as substrate at 50 uM preincubated with enzyme followed by substrate addition and measured after 30 mins by filter binding assay
How it was run: (§1)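 Filter binding assay in 40 mM Tris-HCl pH 8.0, 1 mM DTT, 1 mM MgCl2, 2 µM SAM, 0.1 µM 3H-SAM and 0.7 µM GpppAC4 RNA. Enzyme is nsp14 (50 nM), hRNMT (50 nM) or vaccinia D1–D12 (41 U). Compound is at 50 µM with 5% final DMSO. Reactions run 30 min at 30 °C, are stopped by ice-cold water dilution, and 3H on DEAE filters is counted. Percent inhibition is relative to a 5% DMSO control, mean of three experiments.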

[4] = Binding affinity to SARS-CoV nsp14 by TSA based analysis; design: species or system Severe acute respiratory syndrome-related coronavirus
How it was run: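 Thermal shift assay with nsp14 (5 µM) in HEPES pH 7.5/NaCl/SYPRO orange, using increasing compound concentrations and a 20–95 °C ramp. Apparent KD is obtained by nonlinear regression with a one-site specific binding Hill slope equation.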

[5] = system: Severe acute respiratory syndrome-related coronavirus; experiment: Binding affinity to SARS-CoV nsp14 assessed as melting temperature at 1 mM at pH 7.5 by differential scanning fluorimetry
How it was run: (§2)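 Purified SARS-CoV nsp14 (5 µM) in 20 mM HEPES pH 7.5, 150 mM NaCl and 1X SYPRO orange, with 1 mM compound (DMSO stock; SAM and sinefungin from water). Protein is mixed with compound before dye is added. Fluorescence is read from 20 to 95 °C at 0.2 °C/min. Tm comes from curve fitting, and ΔTm is taken against a 5% DMSO control.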

[6] = biological target: mRNA cap guanine-N(7) methyltransferase (Homo sapiens, UniProt O43148); experiment: Inhibition of N-terminal His6-tagged human RNA-N7 MTase expressed in Escherichia coli using GpppAC4 and [3H]SAM as substrate preincubated with enzyme followed by substrate addition and measured after 30 mins by filter binding assay
Chain of mRNA cap guanine-N(7) methyltransferase (O43148 whole entry): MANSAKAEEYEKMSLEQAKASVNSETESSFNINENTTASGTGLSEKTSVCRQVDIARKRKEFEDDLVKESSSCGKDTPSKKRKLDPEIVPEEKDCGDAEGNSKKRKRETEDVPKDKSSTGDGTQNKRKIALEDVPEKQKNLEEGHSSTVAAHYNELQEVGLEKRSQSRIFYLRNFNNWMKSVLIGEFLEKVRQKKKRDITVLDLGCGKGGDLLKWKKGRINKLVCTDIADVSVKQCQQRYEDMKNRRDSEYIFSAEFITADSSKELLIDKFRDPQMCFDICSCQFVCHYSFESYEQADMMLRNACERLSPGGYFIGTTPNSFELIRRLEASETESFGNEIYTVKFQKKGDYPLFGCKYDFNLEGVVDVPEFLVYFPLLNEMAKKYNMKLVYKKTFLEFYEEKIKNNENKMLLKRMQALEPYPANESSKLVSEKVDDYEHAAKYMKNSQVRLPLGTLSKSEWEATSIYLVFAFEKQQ
How it was run: (§3)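 Dose-response filter binding assay with nsp14 or hRNMT (each 50 nM) pre-incubated with increasing compound concentrations (5% final DMSO). Then 0.7 µM GpppAC4, 2 µM SAM and 0.1 µM 3H-SAM are added in Tris pH 8.0/DTT/MgCl2, 30 min at 30 °C. IC50 is taken from a Hill slope fit, mean of three independent experiments.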

[7] = system: Severe acute respiratory syndrome-related coronavirus; experiment: Inhibition of N7-MTase activity of N-terminal His6-tagged SARS-CoV nsp14 expressed in Escherichia coli using GpppAC4 and [3H]SAM as substrate at 50 uM preincubated with enzyme followed by substrate addition and measured after 30 mins by filter binding assay; how it was run: as §1
[8] = system: Orthopoxvirus vaccinia; experiment: Inhibition of 2'-O-methyltransferase activity of Vaccinia virus VP39 at 200 uM
[9] = system: Severe acute respiratory syndrome-related coronavirus; experiment: Inhibition of 2'-O-MTase activity of SARS-CoV nsp10/16 complex at 200 uM
[10] = system: Zika virus; experiment: Inhibition of 2'-O-methyltransferase in Zika virus at 200 uM
[11] = Inhibition of N7-MTase activity of N-terminal His6-tagged SARS-CoV nsp14 expressed in Escherichia coli using GpppAC4 and [3H]SAM as substrate preincubated with enzyme followed by substrate addition and measured after 30 mins by filter binding assay; design: species or system Severe acute respiratory syndrome-related coronavirus; how it was run: as §3
[12] = biological target: RNA-N7 MTase (mRNA cap guanine-N(7) methyltransferase) (Homo sapiens, UniProt O43148); experiment: Inhibition of N-terminal His6-tagged human RNA-N7 MTase expressed in Escherichia coli using GpppAC4 and [3H]SAM as substrate at 50 uM preincubated with enzyme followed by substrate addition and measured after 30 mins by filter binding assay; conditions: probe GpppAC4 and [3H]SAM; how it was run: as §1
Chain of RNA-N7 MTase (mRNA cap guanine-N(7) methyltransferase) (O43148 whole entry): as above

[13] = system: Severe acute respiratory syndrome-related coronavirus; experiment: Binding affinity to SARS-CoV nsp14 assessed as increase in melting temperature at 1 mM at pH 7.5 by differential scanning fluorimetry; how it was run: as §2

Nc1ncnc2c1ncn2[C@@H]1OC(CN(CCO[C@@H]2[C@H](O)C(CO)O[C@H]2n2cnc3c(N)ncnc32)S(=O)(=O)c2ccc(Cl)c([N+](=O)[O-])c2)[C@@H](O)[C@H]1O (single isomer, unassigned)
inhibition [1]: inactive
inhibition [2]: inactive
inhibition [3]: 2.8%
Kd [4]: 1300 nM
Tm [5]: > 40 °C
IC50 [6]: 247000 nM
inhibition [7]: 97.2%
inhibition [8]: inactive
inhibition [9]: inactive
inhibition [10]: inactive
IC50 [11]: 600 nM
inhibition at 0.5 h, 50 µM [12]: 33.9%
ΔTm [13]: 10.8 °C
